According to ChEMBL document CHEMBL1250480, “Design, synthesis and qualitative structure-activity evaluations of novel hexahydropyrano[3,2-c][1,2]diazepin-3(4H)-one and tetrahydropyrano[3,2-b]pyrrol-2(1H)-one derivatives as anticancer agents” (Eur J Med Chem, 2010):
pIC50: −log10 of the molar value.

Columns and labels:
Format in all cases: functional, cell-based
DU-145 = experiment: Cytotoxicity against human DU145 cells after 48 hrs by SRB assay; settings: DU-145, 48 h
Procedure, shortened: (§1)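 Cells grown in RPMI-1640 with 10% FBS and antibiotics at 37 °C, 5% CO2. Agents from fresh 1 mg/ml DMSO stocks were diluted in medium and applied for 48 h at 37 °C in triplicate wells. Cells were fixed with cold 50% TCA, stained with 0.4% SRB, and the dye solubilized in 10 mM Tris pH 10.5 before reading A570. IC50 is the concentration giving 50% reduction in net protein increase versus untreated cells, after blank correction. Values are the mean ± SEM of at least two independent runs.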

SK-N-SH = experiment: Cytotoxicity against human SK-N-SH cells after 48 hrs by SRB assay; procedure, shortened: as §1
A549 = experiment: Cytotoxicity against human A549 cells after 48 hrs by SRB assay; settings: A549, 48 h; procedure, shortened: as §1
SK-BR-3 = experiment: Cytotoxicity against human SK-BR-3 cells after 48 hrs by SRB assay; settings: SK-BR-3, 48 h; procedure, shortened: as §1
HCT-116 = experiment: Cytotoxicity against human HCT116 cells after 48 hrs by SRB assay; settings: HCT-116, 48 h; procedure, shortened: as §1

| SMILES | pIC50 (DU-145) | pIC50 (SK-N-SH) | pIC50 (A549) | pIC50 (SK-BR-3) | pIC50 (HCT-116) |
| --- | --- | --- | --- | --- | --- |
| CO[C@@H]1CC=C2NN(c3ccc(C)cc3)C(=O)CC[C@]2(c2ccccc2)O1 | 5.66 | 5.77 | 5.50 | 5.57 | 5.60 |
| CO[C@@H]1CC=C2NN(c3ccc([N+](=O)[O-])cc3)C(=O)CC[C@]2(c2ccccc2)O1 | 5.04 | 5.14 | 5.02 | 5.11 | 5.06 |
| COc1cc(OC)cc(N2NC3=CC[C@@H](OC)O[C@@]3(c3ccccc3)CCC2=O)c1 | 5.62 | 5.49 | 5.54 | 5.92 | 5.68 |
| CO[C@@H]1CC=C2NN(c3ccccn3)C(=O)CC[C@]2(c2ccccc2)O1 | 5.89 | 5.68 | 5.83 | 5.95 | 5.85 |
| CO[C@@H]1CC=C2NN(c3c[nH]c4ccccc34)C(=O)CC[C@]2(c2ccccc2)O1 | 5.95 | 6.00 | 5.95 | 5.92 | 5.96 |
| COc1ccc(N2NC3=CC[C@@H](OC)O[C@@]3(c3ccccc3)CCC2=O)cc1 | 5.39 | 5.34 | 5.29 | 5.62 | 5.51 |
| CO[C@@H]1CC=C2NN(c3cc(Cl)cc(Cl)c3)C(=O)CC[C@]2(c2ccccc2)O1 | 5.07 | 5.15 | 5.21 | 5.20 | 5.19 |
| CO[C@@H]1CC=C2N(c3ccc(C)cc3)C(=O)C[C@]2(c2ccccc2)O1 | 5.36 | 5.46 | 5.41 | 5.96 | 5.37 |
| CO[C@@H]1CC=C2N(c3ccc([N+](=O)[O-])cc3)C(=O)C[C@]2(c2ccccc2)O1 | 5.09 | 5.03 | 5.15 | 5.20 | 5.10 |
| COc1cc(OC)cc(N2C(=O)C[C@]3(c4ccccc4)O[C@H](OC)CC=C23)c1 | 5.21 | 5.14 | 5.39 | 5.96 | 5.21 |
| CO[C@@H]1CC=C2N(c3ccccn3)C(=O)C[C@]2(c2ccccc2)O1 | 5.08 | 5.29 | 5.21 | 5.96 | 5.14 |
| CO[C@@H]1CC=C2N(c3ccc4[nH]ccc4c3)C(=O)C[C@]2(c2ccccc2)O1 | 5.39 | 5.36 | 5.29 | 5.89 | 5.28 |
| CO[C@@H]1CC=C2N(c3c[nH]c4ccccc34)C(=O)C[C@]2(c2ccccc2)O1 | 5.13 | 5.09 | 5.28 | 5.64 | 5.15 |
| CO[C@@H]1CC=C2N(c3cc(Cl)cc(Cl)c3)C(=O)C[C@]2(c2ccccc2)O1 | 5.09 | 5.01 | 5.12 | 5.18 | 4.95 |
